From ChEMBL document CHEMBL1137261, “Structural insights into the ATP binding pocket of the anaplastic lymphoma kinase by site-directed mutagenesis, inhibitor binding analysis, and homology modeling” (J Med Chem, 2006)
Activity calls are given as the source filed them. The calls are words filed in the database; no cut-off is given here.

Columns and labels:
[1] = system: BaF3; assay: Induction of cell death of murine BaF3 cells expressing NPM/ALK L256T mutant by trypan blue exclusion assay; type: functional, cell-based; conditions: Mus musculus
[2] = system: BaF3; assay: Antiproliferative activity against murine BaF3 cells expressing NPM/ALK L256T mutant by [3H]thymidine uptake assay; type: functional, cell-based; conditions: Mus musculus
Outline: (§1)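 IL-3-independent BaF3 clones stably transfected (electroporation, G418 selection) with human NPM/ALK, WT or L256T; RPMI 1640 + 10% FBS, 37 °C, 5% CO2. Seeded 10^4/well, exposed to inhibitor (0-4 µM range in figure) or vehicle for 8-48 h; 3[H]-thymidine uptake.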

[3] = system: BaF3; assay: Antiproliferative activity against murine BaF3 cells expressing wild type NPM/ALK by [3H]thymidine uptake assay; type: functional, cell-based; conditions: Mus musculus; outline: as §1
[4] = biological target: T1, NPM/ALK (Nucleophosmin/ALK tyrosine kinase receptor) (Homo sapiens, UniProt P06748+Q9UM73, L256T); assay: Inhibition of NPM/ALK L256T mutant kinase activity in BaF3 cells by radioenzymatic assay; type: cell-based
T1 sequence (P06748 whole entry, stated change not applied): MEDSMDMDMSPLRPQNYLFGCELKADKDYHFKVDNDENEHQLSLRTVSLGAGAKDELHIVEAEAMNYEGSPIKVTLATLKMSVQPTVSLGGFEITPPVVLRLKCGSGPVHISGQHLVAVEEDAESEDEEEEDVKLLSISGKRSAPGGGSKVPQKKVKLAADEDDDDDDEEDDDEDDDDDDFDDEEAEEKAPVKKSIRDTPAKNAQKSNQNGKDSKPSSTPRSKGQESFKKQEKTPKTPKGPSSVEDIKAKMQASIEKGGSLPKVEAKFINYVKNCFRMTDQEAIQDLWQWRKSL
T1 sequence (Q9UM73 19-1620 L256T limits assumed, stated change not applied): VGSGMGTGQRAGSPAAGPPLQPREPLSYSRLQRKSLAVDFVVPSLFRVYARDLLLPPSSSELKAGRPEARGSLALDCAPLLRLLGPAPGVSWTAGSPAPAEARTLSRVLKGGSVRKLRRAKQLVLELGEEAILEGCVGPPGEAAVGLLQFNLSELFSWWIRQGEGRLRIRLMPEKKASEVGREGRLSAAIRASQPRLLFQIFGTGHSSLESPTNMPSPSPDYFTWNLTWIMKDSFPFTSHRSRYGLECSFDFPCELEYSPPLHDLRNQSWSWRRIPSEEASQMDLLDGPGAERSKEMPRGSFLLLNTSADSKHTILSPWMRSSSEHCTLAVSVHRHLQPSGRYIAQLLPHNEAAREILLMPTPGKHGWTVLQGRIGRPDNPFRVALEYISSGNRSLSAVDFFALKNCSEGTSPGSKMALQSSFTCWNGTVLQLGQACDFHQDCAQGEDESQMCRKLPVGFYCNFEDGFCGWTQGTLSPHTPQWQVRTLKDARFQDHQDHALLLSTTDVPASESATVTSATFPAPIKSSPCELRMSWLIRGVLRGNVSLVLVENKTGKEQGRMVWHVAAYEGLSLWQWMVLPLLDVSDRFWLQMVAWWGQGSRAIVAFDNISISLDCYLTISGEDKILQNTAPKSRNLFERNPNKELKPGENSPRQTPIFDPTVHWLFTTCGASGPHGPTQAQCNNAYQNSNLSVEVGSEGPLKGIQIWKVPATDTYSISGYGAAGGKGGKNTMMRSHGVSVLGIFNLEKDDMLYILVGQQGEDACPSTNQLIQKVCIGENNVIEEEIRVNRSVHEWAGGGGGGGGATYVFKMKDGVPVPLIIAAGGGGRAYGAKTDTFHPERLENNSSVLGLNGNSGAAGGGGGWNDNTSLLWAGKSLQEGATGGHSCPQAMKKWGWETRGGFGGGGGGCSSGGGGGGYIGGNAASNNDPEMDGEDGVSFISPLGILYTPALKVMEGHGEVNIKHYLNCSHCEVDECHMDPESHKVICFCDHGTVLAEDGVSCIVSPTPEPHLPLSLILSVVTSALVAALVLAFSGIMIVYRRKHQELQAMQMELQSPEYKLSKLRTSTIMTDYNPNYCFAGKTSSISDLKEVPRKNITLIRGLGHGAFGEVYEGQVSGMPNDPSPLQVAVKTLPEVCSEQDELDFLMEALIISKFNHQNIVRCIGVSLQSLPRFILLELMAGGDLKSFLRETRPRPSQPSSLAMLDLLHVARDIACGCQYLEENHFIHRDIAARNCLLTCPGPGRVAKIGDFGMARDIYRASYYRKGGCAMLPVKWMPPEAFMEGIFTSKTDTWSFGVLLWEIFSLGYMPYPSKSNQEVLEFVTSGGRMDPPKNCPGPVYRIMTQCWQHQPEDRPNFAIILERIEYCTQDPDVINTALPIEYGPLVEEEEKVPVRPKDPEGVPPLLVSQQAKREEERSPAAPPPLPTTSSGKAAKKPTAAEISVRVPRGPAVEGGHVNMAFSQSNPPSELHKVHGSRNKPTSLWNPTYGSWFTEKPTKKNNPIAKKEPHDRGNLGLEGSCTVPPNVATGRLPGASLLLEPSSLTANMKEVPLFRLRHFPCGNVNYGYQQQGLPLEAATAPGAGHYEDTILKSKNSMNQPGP

[5] = biological target: T2, NPM/ALK (Nucleophosmin/ALK tyrosine kinase receptor) (Homo sapiens, UniProt Q9UM73); assay: Inhibition of wild type NPM/ALK kinase activity in BaF3 cells by radioenzymatic assay; type: cell-based
T2 sequence (Q9UM73 whole entry): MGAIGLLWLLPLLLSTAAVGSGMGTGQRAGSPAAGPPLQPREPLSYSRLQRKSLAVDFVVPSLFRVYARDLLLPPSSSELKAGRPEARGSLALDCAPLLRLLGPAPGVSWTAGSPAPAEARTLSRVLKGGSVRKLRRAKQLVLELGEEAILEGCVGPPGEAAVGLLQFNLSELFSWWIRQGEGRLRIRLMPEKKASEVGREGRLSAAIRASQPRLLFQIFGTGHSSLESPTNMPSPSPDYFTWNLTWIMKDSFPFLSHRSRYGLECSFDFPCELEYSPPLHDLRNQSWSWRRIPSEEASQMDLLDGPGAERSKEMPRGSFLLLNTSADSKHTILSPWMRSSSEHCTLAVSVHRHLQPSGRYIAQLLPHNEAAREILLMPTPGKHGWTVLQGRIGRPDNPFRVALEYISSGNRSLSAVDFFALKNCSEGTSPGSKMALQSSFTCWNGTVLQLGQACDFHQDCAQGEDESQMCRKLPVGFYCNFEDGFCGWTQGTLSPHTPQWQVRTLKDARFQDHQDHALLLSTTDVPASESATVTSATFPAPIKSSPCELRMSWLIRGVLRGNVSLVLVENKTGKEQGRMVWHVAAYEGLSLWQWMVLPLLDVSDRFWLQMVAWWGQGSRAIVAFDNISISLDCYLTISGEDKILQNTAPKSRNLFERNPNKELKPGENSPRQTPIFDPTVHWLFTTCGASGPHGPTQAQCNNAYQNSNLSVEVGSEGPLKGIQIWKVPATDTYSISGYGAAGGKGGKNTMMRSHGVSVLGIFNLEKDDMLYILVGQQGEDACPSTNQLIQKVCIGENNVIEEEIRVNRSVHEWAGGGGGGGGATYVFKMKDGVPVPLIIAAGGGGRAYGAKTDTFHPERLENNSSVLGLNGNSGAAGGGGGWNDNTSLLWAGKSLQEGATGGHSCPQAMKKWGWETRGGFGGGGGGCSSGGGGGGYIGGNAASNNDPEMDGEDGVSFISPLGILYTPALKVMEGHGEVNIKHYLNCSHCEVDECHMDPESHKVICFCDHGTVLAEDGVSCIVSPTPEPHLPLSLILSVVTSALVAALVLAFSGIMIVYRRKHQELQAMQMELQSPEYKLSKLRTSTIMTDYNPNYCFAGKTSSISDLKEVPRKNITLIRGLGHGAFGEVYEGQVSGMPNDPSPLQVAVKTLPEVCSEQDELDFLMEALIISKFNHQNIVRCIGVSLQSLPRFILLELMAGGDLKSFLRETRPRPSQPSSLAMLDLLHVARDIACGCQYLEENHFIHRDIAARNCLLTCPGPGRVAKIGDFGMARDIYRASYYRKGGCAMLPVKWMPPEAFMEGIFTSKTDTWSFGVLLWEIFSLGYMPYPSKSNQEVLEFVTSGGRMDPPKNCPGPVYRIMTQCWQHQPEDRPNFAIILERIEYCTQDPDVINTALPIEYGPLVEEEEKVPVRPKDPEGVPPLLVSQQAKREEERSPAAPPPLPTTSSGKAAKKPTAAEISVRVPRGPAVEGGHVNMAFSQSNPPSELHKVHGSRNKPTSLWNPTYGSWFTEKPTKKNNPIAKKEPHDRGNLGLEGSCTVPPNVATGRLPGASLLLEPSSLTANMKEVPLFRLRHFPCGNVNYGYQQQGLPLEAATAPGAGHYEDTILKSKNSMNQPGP
T2 sequence (P06748 whole entry, further chain): as the sequence (P06748 whole entry, stated change not applied) above

[6] = biological target: T1, NPM/ALK (Nucleophosmin/ALK tyrosine kinase receptor); assay: Inhibition of NPM/ALK L256T mutant autophosphorylation activity in BaF3 cells by antiphosphotyrosine immunoblotting assay; type: cell-based
[7] = biological target: T2, NPM/ALK (Nucleophosmin/ALK tyrosine kinase receptor); assay: Inhibition of wild type NPM/ALK autophosphorylation activity in BaF3 cells by antiphosphotyrosine immunoblotting assay; type: cell-based

IC50 [2]	IC50 [3]	IC50 [4]	IC50 [5]	IC50 [6]	IC50 [7]	SMILES	Activity [1]
1800 nM	2000 nM					CSc1cccc(Nc2ncc3cc(-c4c(Cl)cccc4Cl)c(=O)n(C)c3n2)c1	Active
200 nM	1000 nM	150 nM	> 10 µM	200 nM	> 20 µM	COc1cc(Nc2c(C#N)cnc3cc(OCCCN4CCN(C)CC4)c(OC)cc23)c(Cl)cc1Cl [BOSUTINIB]	Active
9100 nM	7100 nM					Cc1ccc(NC(=O)c2ccc(CN3CCN(C)CC3)cc2)cc1Nc1nccc(-c2cccnc2)n1 [IMATINIB]	
